Source: ChEMBL document CHEMBL5038578, “Design, Synthesis, and Biological Evaluation of Peptidomimetic Aldehydes as Broad-Spectrum Inhibitors against Enterovirus and SARS-CoV-2” (J Med Chem, 2022)

Key:
[1] = Inhibition of Human enterovirus 71 3C-like protease expressed in Escherichia coli BL21 (DE3) cells using Dacyl-KTSAVLQSGFRKMEEdans as fluorogenic substrate incubated for 10 mins by FRET assay; set-up: species or system Enterovirus A71
Method in brief: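 EV71 3Cpro expressed with N-terminal His-SUMO2 tag, tag cut by SENP2, then purified on Ni-NTA, Q-Sepharose and Superdex200. Enzyme at 5 μM final, preincubated 10 min with serial compound dilutions in 25 mM Tris pH 8.0, 150 mM NaCl, 10% glycerol. Fluorescence read at ex 340/em 490 nm. IC50 (mean ± SD, ≥3 experiments) by nonlinear regression.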

Enterovirus A71 = assay: Antiviral activity against Human enterovirus 71 BrCr infected in human RD cells assessed as reduction in virus-induced cytopathic effect incubated for 4 days by MTS/PMS assay; format: functional, organism-based; details: Enterovirus A, 96 h
Method in brief: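 RD cells (2.5 × 10^4/well) adhered overnight, then infected with EV71 BrCr and given serial compound dilutions. Incubated 4 days, until full CPE in virus controls. Viability by MTS/PMS, absorbance at 498 nm after 1–2 h at 37 °C. Normalised to infected and uninfected untreated controls; EC50 by curve fitting.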

[2] = Cytotoxicity against human RD cells assessed as reduction in cell viability measured after 4 days by MTS/PMS assay; format: toxicity, cell-based; details: time 4 day
rhinovirus A2 = assay: Antiviral activity against wild type Rhinovirus-A02 infected in HeLa cells assessed as reduction in virus-induced cytopathic effect incubated for 3 days by MTS/PMS assay; format: functional, cell-based; details: Rhinovirus A, 72 h
rhinovirus B14 = assay: Antiviral activity against wild type Human rhinovirus B14 infected in HeLa cells assessed as reduction in virus-induced cytopathic effect incubated for 3 days by MTS/PMS assay; format: functional, organism-based; details: Rhinovirus B, 72 h
enterovirus D68 = assay: Antiviral activity against Human enterovirus 68 infected in HeLa cells assessed as reduction in virus-induced cytopathic effect incubated for 4 days by MTS/PMS assay; format: functional, organism-based; details: Enterovirus D, 96 h
Coxsackievirus A21 = assay: Antiviral activity against Human coxsackievirus A21 infected in HeLa cells assessed as reduction in virus-induced cytopathic effect incubated for 3 days by MTS/PMS assay; format: functional, organism-based; details: Enterovirus C, 72 h
Coxsackievirus B3 = assay: Antiviral activity against Human coxsackievirus B3 infected in Vero cells assessed as reduction in plaque formation treated 2 hrs post viral infection and measured 3 to 4 days post-infection by Giemsa staining based plaque reduction assay; format: functional, organism-based; details: Enterovirus B
[3] = Inhibition of SARS-CoV2 3C-like protease expressed in Escherichia coli BL21 (DE3) cells using Mca-AVLQSGFR-Lys(Dnp)-Lys-NH2 as fluorogenic substrate incubated for 10 mins by FRET assay; set-up: species or system Severe acute respiratory syndrome coronavirus 2
SARS-CoV-2 = assay: Antiviral activity against SARS Cov-2 infected in Vero E6 cells assessed as reduction in viral RNA replication measured 24 hrs post infection by qRT-PCR analysis; format: functional, organism-based; details: Severe acute respiratory syndrome coronavirus 2, Vero C1008, 24 h
[4] = Cytotoxicity against African green monkey Vero E6 cells assessed as reduction in cell viability incubated for 24 hrs by CCK8 assay; format: toxicity, cell-based, Vero C1008; details: chlorocebus sabaeus
Method in brief: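 Vero E6 cells (2 × 10^4/well) exposed to graded compound concentrations for 24 h. Relative surviving cell number measured by CCK-8.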

Row | Structure (SMILES) | IC50 [1] [nM] | EC50 (Enterovirus A71) [nM] | CC50 at 96 h [2] [µM] | EC50 (rhinovirus A2) [nM] | EC50 (rhinovirus B14) [nM] | EC50 (enterovirus D68) [nM] | EC50 (Coxsackievirus A21) [nM] | EC50 (Coxsackievirus B3) [µM] | IC50 [3] [nM] | EC50 (SARS-CoV-2) [nM] | CC50 at 24 h [4] [µM]
1 | CCOC(=O)/C=C/[C@H](C[C@@H]1CCNC1=O)NC(=O)[C@H](Cc1ccc(F)cc1)NC(=O)[C@@H](NC(=O)c1cc(C)on1)C(C)C | 1890 | 11 | > 100 |  |  |  |  |  |  |  | 
2 | O=C[C@H](C[C@@H]1CCNC1=O)NC(=O)[C@H](Cc1ccccc1)NC(=O)/C=C/c1ccccc1 | 4570 | 100 | > 100 | 6600 | 1190 | 80 | 1730 | 15.9 |  |  | 
3 | Cc1cc(C(=O)N[C@@H](Cc2ccccc2)C(=O)N[C@H](C=O)C[C@@H]2CCNC2=O)no1 | 2090 | 320 | > 100 |  |  |  |  |  |  |  | 
4 | O=C[C@H](C[C@@H]1CCNC1=O)NC(=O)[C@H](Cc1ccccc1)NC(=O)c1cccc2c1OCCO2 | 3010 | 770 | > 100 |  |  |  |  |  | 97 | 8210 | > 1000
5 | O=C[C@H](C[C@@H]1CCNC1=O)NC(=O)[C@H](Cc1ccccc1)NC(=O)c1cn2cc(Br)ccc2n1 | 1620 | 360 | > 100 |  |  |  |  |  |  |  | 
6 | O=C[C@H](C[C@@H]1CCNC1=O)NC(=O)[C@H](Cc1ccccc1)NC(=O)c1cncc(F)c1 | 2020 | 470 | > 100 |  |  |  |  |  |  |  | 
7 | O=C[C@H](C[C@@H]1CCNC1=O)NC(=O)[C@H](Cc1ccccc1)NC(=O)c1ccc2c(c1)OCCO2 | 2210 | 300 | > 100 |  |  |  |  |  |  |  | 
8 | O=C[C@H](C[C@@H]1CCNC1=O)NC(=O)[C@H](Cc1ccccc1)NC(=O)C1=Cc2cc(Cl)ccc2OC1 | 4340 | 70 | 16.4 |  |  |  |  |  | 120 | 250 | 299
9 | Cc1nc2ccccc2nc1C(=O)N[C@@H](Cc1ccccc1)C(=O)N[C@H](C=O)C[C@@H]1CCNC1=O | 3040 | 370 | > 100 |  |  |  |  |  | 65 | 440 | 603
10 | COC(=O)/C=C/[C@H](C[C@@H]1CCNC1=O)NC(=O)[C@H](Cc1ccccc1)NC(=O)/C=C/c1ccccc1 | 1730 | 1210 | > 100 | 1680 | 1650 | 100 | 3620 | 77.7 |  |  | 
11 | O=C[C@H](C[C@@H]1CCNC1=O)NC(=O)[C@H](Cc1ccccc1)NC(=O)c1ccc2[nH]ccc2c1 | 3830 | 690 | > 100 |  |  |  |  |  |  |  | 
12 | O=C(/C=C/c1ccccc1)N[C@@H](Cc1ccccc1)C(=O)N[C@H](/C=C/C(=O)OCc1ccccc1)C[C@@H]1CCNC1=O | 2060 | 3100 | > 100 |  |  |  |  |  |  |  | 
13 | O=C[C@H](C[C@@H]1CCNC1=O)NC(=O)[C@H](Cc1ccccc1)NC(=O)c1ccc2ccccc2n1 | 13000 | 120 | > 100 |  |  |  |  |  | 140 | 430 | 627
14 | O=C[C@H](C[C@@H]1CCNC1=O)NC(=O)[C@H](Cc1ccccc1)NC(=O)c1ccc2c(c1)OCO2 | 1470 | 220 | > 100 |  |  |  |  |  | 78 | 1350 | > 1000
15 | CC(C)[C@H](NC(=O)c1cc2ccccc2o1)C(=O)N[C@@H](Cc1ccccc1)C(=O)N[C@H](C=O)C[C@@H]1CCNC1=O | 2430 | 96 | > 100 |  |  |  |  |  | 67 | 5620 | > 1000
16 | O=C[C@H](C[C@@H]1CCNC1=O)NC(=O)[C@H](Cc1ccccc1)NC(=O)c1ccc2ccc(Br)cc2n1 | 3220 | 94 | 46.2 |  |  |  |  |  | 240 | 350 | 823
17 | O=C[C@H](C[C@@H]1CCNC1=O)NC(=O)[C@H](Cc1ccccc1)NC(=O)c1ccc2occc2c1 | 2370 | 290 | > 100 |  |  |  |  |  | 59 | 760 | > 1000
18 | O=C[C@H](C[C@@H]1CCNC1=O)NC(=O)[C@H](Cc1ccccc1)NC(=O)c1cc2ccccc2o1 | 2440 | 93 | > 100 |  |  |  |  |  | 80 | 490 | > 1000
19 | CC(C)[C@H](NC(=O)c1cc2ccccc2[nH]1)C(=O)N[C@@H](Cc1ccccc1)C(=O)N[C@H](C=O)C[C@@H]1CCNC1=O | 4160 | 120 | 72.5 | 1020 | 980 | 260 | 510 | 9.15 | 68 | 4220 | > 1000
20 | Cc1cc(C(=O)N[C@H](C(=O)N[C@@H](Cc2ccccc2)C(=O)N[C@H](C=O)C[C@@H]2CCNC2=O)C(C)C)no1 | 6730 | 90 | > 100 |  |  |  |  |  | 67 | > 2000 | > 1000
21 | O=C[C@H](C[C@@H]1CCNC1=O)NC(=O)[C@H](Cc1ccccc1)NC(=O)c1cnc2ccccc2n1 | 3600 | 140 | > 100 |  |  |  |  |  |  |  | 
22 | CC(C)[C@H](NC(=O)c1ccc2c(c1)OCCO2)C(=O)N[C@@H](Cc1ccccc1)C(=O)N[C@H](C=O)C[C@@H]1CCNC1=O | 4040 | 440 | > 100 |  |  |  |  |  |  |  | 
